For six molecules, IC50, inhibition and Activity results are on record in ChEMBL document CHEMBL1137816, “New polyhydroxylated pyrrolidine, piperidine, and pyrrolizidine alkaloids from Scilla sibirica” (J Nat Prod, 2002).

The target in one test is T1, Beta-galactosidase (Bos taurus, UniProt Q58D55).
T1 sequence (Q58D55 whole entry): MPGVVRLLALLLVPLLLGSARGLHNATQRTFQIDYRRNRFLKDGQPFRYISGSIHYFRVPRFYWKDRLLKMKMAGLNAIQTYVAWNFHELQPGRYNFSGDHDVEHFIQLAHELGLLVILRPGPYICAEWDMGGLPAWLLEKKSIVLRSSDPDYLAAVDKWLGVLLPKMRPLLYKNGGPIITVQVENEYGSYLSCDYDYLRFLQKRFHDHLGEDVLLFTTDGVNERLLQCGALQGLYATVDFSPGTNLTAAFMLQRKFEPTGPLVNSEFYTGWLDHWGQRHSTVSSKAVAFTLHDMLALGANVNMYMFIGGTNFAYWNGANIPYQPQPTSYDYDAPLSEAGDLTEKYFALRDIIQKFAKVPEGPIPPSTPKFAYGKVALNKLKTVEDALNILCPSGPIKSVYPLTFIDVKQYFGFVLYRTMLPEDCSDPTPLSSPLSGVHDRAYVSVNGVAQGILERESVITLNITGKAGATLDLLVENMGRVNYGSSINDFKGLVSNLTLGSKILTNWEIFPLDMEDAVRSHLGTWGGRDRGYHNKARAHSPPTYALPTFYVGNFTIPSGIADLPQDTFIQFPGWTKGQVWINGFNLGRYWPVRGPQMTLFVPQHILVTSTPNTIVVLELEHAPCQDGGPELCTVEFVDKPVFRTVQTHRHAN
The experiment in a line: Inhibition of bovine liver beta-galactosidase assessed as p-nitrophenol release after 30 mins by spectrophotometry. In short, it runs like this:
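Bovine liver enzyme at pH 6.8 with the appropriate p-nitrophenyl glycoside. Incubated with inhibitor 30 min at 37 °C, quenched with 400 mM Na2CO3, and released p-nitrophenol read at 400 nm.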

The nature of test [1]: Inhibition of Penicillium decumbens alpha-L-rhamnosidase assessed as p-nitrophenol release after 30 mins by spectrophotometry. In short, it runs like this: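 Penicillium decumbens enzyme assayed at pH 4.5 with the appropriate p-nitrophenyl glycoside. Substrate, diluted enzyme and inhibitor were incubated 30 min at 37 °C, then stopped with 400 mM Na2CO3. Released p-nitrophenol was read at 400 nm.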

Test [2] addresses T2, Beta-mannosidase (Rattus norvegicus) (UniProt Q4FZV0).
T2 sequence (whole entry): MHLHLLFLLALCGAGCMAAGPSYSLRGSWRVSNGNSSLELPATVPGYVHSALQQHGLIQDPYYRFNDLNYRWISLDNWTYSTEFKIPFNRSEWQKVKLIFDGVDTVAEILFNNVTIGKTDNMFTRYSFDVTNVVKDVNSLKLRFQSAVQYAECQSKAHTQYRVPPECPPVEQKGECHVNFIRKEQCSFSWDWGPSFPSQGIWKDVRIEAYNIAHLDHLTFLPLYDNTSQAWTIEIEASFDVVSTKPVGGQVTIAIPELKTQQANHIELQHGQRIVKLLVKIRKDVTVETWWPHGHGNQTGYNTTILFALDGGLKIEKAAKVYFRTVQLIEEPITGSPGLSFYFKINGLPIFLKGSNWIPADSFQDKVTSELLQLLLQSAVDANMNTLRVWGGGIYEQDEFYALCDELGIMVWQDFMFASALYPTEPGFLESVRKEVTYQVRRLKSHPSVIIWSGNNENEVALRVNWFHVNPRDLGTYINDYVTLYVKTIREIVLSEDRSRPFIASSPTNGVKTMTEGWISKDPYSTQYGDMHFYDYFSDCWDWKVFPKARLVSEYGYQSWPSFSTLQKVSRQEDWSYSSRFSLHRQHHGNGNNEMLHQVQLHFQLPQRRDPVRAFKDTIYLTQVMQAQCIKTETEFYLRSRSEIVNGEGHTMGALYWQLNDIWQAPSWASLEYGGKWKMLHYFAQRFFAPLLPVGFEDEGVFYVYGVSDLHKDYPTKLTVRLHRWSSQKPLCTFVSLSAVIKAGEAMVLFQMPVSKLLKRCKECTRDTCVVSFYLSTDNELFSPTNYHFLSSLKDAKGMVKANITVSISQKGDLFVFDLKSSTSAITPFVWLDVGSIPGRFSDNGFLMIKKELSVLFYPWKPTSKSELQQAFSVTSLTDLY
The experiment in a line: Inhibition of rat epididymis beta-mannosidase assessed as p-nitrophenol release at 1000 uM after 30 mins by spectrophotometry. In short, it runs like this:
(§1)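 p-Nitrophenyl glycoside substrates: Penicillium decumbens α-L-rhamnosidase at pH 4.5, bovine epididymis α-L-fucosidase at pH 5.5, bovine liver β-galactosidase at pH 6.8. β-Mannosidase came from rat epididymal fluid purified from epididymis, with p-nitrophenyl-β-D-mannoside at pH 5.2. Enzyme, substrate and inhibitor were incubated 30 min at 37 °C. The reaction was stopped with 400 mM Na2CO3, and p-nitrophenol was read at 400 nm.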

Test [3] is described as follows: Inhibition of rice alpha-glucosidase assessed as D-glucose release after 10 mins by Glucose B-test. Also on record: species or system Oryza sativa. In short, it runs like this:
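Rice enzyme with maltose as substrate at the enzyme's optimum pH. Incubation with inhibitor ran 10 min at 37 °C. Released D-glucose determined colorimetrically with a glucose test kit.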

The target of test [4] is Oligo-1,6-glucosidase IMA1 (Saccharomyces cerevisiae S288c) (UniProt P53051). Description: Inhibition of yeast alpha-glucosidase assessed as p-nitrophenol release at 1000 uM after 30 mins measured spectrometrically at 400 nm.
Test [5] has as its target Lysosomal alpha-glucosidase (Rattus norvegicus, UniProt Q6P7A9). The experiment in a line: Inhibition of rat liver lysosome alpha-glucosidase assessed as p-nitrophenol release after 30 mins measured spectrometrically at 400 nm.
Test [6] deals with T3, Tissue alpha-L-fucosidase (Bos taurus) (UniProt Q2KIM0).
T3 sequence (whole entry): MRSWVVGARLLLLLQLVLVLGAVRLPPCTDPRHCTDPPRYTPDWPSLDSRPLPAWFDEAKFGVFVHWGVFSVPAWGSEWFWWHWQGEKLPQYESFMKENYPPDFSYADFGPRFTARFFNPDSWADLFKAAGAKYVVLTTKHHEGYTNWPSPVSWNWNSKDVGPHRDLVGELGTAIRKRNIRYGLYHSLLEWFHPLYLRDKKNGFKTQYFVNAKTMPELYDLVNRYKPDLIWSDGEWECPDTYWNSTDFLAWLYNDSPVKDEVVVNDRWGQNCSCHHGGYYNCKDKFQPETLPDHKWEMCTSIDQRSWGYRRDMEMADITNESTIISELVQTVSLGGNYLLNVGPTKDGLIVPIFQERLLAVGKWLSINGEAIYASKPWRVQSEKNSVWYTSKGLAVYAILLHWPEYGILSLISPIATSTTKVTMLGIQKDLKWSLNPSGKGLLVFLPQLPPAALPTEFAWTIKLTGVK
Description: Inhibition of bovine epididymis alpha-L-fucosidase assessed as p-nitrophenol release at 1000 uM after 30 mins by spectrophotometry. In short, it runs like this: as §1

In the next test the target is Alpha-glucosidase MAL12 (Saccharomyces cerevisiae S288c, UniProt P53341). The experiment in a line: Inhibition of yeast alpha-glucosidase assessed as p-nitrophenol release after 30 mins measured at 400 nm.
Test [7] has as its target Lysosomal alpha-glucosidase (Rattus norvegicus) (UniProt Q6P7A9). Description: Inhibition of rat intestinal maltase assessed as D-glucose release at 1000 uM after 30 mins by Glucose B-test. In a few lines:
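Brush border membranes from rat small intestine served as the enzyme source, with maltose substrate at pH 5.8. Incubation with inhibitor was 30 min at 37 °C. Released D-glucose was measured colorimetrically by Glucose B-test.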

The next test concerns the target T4, Beta-mannosidase (Rattus norvegicus, UniProt Q4FZV0).
T4 sequence (Q4FZV0 whole entry): T2 sequence (whole entry)
Description: Inhibition of rat epididymis beta-mannosidase assessed as p-nitrophenol release after 30 mins by spectrophotometry. In a few lines:
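Source was rat epididymal fluid purified from epididymis. Assayed at pH 5.2 with p-nitrophenyl-β-D-mannoside, incubated with inhibitor 30 min at 37 °C. Stopped with 400 mM Na2CO3; p-nitrophenol read at 400 nm.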

Test [8] has as its target Lysosomal alpha-glucosidase (Rattus norvegicus) (UniProt Q6P7A9). Description: Inhibition of rat liver lysosome alpha-glucosidase assessed as p-nitrophenol release at 1000 uM after 30 mins measured spectrometrically at 400 nm.
The test system of the next test is Oryza sativa. The experiment in a line: Inhibition of rice alpha-glucosidase assessed as D-glucose release at 1000 uM after 10 mins by Glucose B-test. In short, it runs like this:
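Rice α-glucosidase was assayed with maltose as substrate at the enzyme's optimum pH. Incubation with inhibitor was 10 min at 37 °C. Released D-glucose was determined colorimetrically by Glucose B-test.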

In another test the target is Beta-glucosidase A (Caldicellulosiruptor saccharolyticus, UniProt P10482). Description: Inhibition of Caldocellum saccharolyticum beta-glucosidase assessed as p-nitrophenol release after 30 mins measured spectrometrically at 400 nm.
The subject of a further test is Penicillium decumbens. The experiment in a line: Inhibition of Penicillium decumbens alpha-L-rhamnosidase assessed as p-nitrophenol release at 1000 uM by spectrophotometry. In short, it runs like this:
as §1

Test [9] addresses T5, Beta-galactosidase (Bos taurus) (UniProt Q58D55).
T5 sequence (whole entry): T1 sequence (Q58D55 whole entry)
Description: Inhibition of bovine liver beta-galactosidase assessed as p-nitrophenol release at 1000 uM after 30 mins by spectrophotometry. In short, it runs like this:
as §1

Test [10] addresses T6, Tissue alpha-L-fucosidase (Bos taurus, UniProt Q2KIM0).
T6 sequence (Q2KIM0 whole entry): T3 sequence (whole entry)
The experiment in a line: Inhibition of bovine epididymis alpha-L-fucosidase assessed as p-nitrophenol release after 30 mins by spectrophotometry. In a few lines: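 Enzyme from bovine epididymis, run at pH 5.5 with the appropriate p-nitrophenyl glycoside substrate. Enzyme, substrate and inhibitor incubated together 30 min at 37 °C. Reaction stopped by adding 400 mM Na2CO3; p-nitrophenol measured spectrometrically at 400 nm.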

For test [11], the target named is Oligo-1,6-glucosidase IMA1 (Saccharomyces cerevisiae S288c) (UniProt P53051). Description: Inhibition of yeast alpha-glucosidase assessed as D-glucose release at 1000 uM after 30 mins by Glucose B-test.
Test [12] concerns the target Lysosomal alpha-glucosidase (Rattus norvegicus) (UniProt Q6P7A9). Description: Inhibition of rat liver lysosome alpha-glucosidase assessed as D-glucose release at 1000 uM after 30 mins by Glucose B-test.
Test [13] has as its target Lactase/phlorizin hydrolase (Rattus norvegicus, UniProt Q02401). The experiment in a line: Inhibition of rat intestinal lactase assessed as p-nitrophenol release after 30 mins by spectrophotometry.
A short description of test [14]: Inhibition of rat intestinal amyloglucosidase.

Activity calls are given as the source filed them. The calls are words filed in the database; no cut-off is given here.

Sequence of Oligo-1,6-glucosidase IMA1 (Saccharomyces cerevisiae S288c) (P53051 whole entry): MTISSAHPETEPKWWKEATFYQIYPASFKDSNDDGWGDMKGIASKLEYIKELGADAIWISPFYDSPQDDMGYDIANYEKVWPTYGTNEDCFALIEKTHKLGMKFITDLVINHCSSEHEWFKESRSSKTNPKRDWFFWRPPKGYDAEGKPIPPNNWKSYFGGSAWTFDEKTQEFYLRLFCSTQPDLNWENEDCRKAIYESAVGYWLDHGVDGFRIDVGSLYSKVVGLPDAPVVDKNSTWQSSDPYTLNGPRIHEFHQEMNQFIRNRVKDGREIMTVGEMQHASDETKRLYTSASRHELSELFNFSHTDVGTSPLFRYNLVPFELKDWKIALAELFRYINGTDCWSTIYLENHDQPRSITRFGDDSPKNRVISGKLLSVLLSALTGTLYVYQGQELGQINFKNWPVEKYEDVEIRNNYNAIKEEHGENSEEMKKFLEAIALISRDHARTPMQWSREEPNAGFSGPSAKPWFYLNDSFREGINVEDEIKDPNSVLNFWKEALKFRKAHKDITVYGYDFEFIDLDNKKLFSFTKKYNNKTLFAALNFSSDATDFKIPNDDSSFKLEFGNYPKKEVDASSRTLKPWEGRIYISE
Sequence of Lysosomal alpha-glucosidase (Rattus norvegicus) (Q6P7A9 whole entry): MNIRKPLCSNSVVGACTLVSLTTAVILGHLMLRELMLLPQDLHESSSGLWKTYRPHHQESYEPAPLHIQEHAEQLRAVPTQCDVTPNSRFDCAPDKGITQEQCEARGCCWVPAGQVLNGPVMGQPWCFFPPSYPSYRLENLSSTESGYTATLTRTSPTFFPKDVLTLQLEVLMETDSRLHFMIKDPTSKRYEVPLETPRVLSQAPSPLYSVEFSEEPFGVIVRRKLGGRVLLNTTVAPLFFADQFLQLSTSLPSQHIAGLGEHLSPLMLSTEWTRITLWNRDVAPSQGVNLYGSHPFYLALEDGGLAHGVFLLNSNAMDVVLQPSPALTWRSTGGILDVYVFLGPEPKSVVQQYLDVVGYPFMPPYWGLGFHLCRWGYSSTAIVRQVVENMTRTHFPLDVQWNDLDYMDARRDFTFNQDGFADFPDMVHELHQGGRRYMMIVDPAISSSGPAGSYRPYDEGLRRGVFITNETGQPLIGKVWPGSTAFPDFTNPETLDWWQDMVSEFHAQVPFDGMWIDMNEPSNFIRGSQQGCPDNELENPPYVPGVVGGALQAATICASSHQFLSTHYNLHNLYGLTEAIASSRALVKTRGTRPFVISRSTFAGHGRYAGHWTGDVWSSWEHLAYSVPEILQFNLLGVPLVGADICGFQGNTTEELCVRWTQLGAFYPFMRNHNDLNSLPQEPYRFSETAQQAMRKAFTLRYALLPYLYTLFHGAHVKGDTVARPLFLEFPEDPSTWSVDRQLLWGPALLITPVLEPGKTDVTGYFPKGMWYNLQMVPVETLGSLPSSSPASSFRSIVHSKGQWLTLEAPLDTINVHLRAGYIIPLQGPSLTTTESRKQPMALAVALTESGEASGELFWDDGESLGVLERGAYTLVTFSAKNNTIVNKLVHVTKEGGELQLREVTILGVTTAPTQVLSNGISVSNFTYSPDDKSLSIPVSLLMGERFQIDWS
Sequence of Beta-glucosidase A (P10482 whole entry): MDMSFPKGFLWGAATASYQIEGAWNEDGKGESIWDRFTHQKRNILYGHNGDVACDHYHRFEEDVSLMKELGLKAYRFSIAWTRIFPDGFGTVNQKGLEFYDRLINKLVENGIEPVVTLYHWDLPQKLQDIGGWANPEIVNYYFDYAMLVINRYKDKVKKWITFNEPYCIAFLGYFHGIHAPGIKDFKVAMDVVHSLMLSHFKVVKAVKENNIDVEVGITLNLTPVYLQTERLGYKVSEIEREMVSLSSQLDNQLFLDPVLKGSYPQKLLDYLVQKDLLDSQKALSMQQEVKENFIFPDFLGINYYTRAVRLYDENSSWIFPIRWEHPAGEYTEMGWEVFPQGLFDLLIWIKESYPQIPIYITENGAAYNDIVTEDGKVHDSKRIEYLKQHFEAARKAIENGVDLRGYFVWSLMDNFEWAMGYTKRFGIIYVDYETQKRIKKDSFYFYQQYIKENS
Sequence of Lactase/phlorizin hydrolase (Q02401 868-1928 limits assumed): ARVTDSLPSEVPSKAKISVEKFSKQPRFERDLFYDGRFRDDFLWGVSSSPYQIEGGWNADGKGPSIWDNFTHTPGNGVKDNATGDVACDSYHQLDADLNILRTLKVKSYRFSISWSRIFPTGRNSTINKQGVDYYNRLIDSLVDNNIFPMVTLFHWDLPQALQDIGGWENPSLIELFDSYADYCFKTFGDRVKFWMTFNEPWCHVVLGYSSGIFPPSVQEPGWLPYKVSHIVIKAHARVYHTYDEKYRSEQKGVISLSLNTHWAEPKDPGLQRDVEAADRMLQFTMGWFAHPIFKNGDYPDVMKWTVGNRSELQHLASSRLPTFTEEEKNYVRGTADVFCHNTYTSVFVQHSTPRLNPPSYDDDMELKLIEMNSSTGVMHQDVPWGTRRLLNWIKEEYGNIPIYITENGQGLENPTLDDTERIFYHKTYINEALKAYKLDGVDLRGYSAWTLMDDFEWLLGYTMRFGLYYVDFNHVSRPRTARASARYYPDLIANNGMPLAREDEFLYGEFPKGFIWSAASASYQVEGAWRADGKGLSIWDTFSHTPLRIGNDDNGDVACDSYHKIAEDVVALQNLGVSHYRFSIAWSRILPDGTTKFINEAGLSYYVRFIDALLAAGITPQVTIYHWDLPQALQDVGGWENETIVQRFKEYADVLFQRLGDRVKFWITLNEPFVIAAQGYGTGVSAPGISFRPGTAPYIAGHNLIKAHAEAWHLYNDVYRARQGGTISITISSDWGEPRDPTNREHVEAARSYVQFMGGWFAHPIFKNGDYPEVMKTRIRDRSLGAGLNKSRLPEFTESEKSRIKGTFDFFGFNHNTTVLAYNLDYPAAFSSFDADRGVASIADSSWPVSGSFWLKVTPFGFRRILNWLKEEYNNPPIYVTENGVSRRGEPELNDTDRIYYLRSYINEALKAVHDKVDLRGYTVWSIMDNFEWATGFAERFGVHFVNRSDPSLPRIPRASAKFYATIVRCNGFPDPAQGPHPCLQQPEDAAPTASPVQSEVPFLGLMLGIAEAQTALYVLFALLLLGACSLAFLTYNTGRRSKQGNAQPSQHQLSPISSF
Sequence of Lysosomal alpha-glucosidase (Q6P7A9 whole entry): as the sequence (Q6P7A9 whole entry) above
Sequence of Alpha-glucosidase MAL12 (P53341 whole entry): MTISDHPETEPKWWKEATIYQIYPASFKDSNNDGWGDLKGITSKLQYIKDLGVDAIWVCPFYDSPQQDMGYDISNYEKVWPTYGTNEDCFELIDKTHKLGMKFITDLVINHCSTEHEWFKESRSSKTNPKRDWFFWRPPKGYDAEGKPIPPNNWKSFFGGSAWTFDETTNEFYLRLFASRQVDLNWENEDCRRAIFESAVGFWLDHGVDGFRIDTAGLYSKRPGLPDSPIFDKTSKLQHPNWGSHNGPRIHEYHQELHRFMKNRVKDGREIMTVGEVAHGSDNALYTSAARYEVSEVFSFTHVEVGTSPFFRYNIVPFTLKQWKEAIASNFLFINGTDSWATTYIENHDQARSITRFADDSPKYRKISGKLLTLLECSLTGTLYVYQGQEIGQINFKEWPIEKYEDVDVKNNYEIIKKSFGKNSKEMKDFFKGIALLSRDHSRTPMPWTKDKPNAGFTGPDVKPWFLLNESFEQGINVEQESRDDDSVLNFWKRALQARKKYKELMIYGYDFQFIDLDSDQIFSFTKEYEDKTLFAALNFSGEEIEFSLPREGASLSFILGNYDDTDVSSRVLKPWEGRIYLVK

In the case of `C[C@H]1N[C@H](CO)[C@@H](O)[C@H](O)[C@H]1O`, the IC50 is 260 µM at Beta-galactosidase, 94 µM in test [1], 8 µM in test [3] and 19 µM in test [5]. The inhibition in [2], in test [4] and in test [6] was less than 50% each time.

As to `OCC[C@H]1N[C@H](CO)[C@@H](O)[C@@H]1O`, the IC50 was found to be 88 µM at Beta-galactosidase; 94 µM in test [1]; 250 µM on Alpha-glucosidase MAL12; 320 µM on Beta-mannosidase; 350 µM at Beta-glucosidase A. Besides, the inhibition (in [7]; in [8]; in the test on Oryza sativa) was less than 50% throughout.

On to `OCC[C@H]1N[C@@H](CO)[C@H](O)[C@H]1O`, for which the inhibition (in test [2]; in the test on Penicillium decumbens; in [9]; in test [4]; with Oryza sativa) was less than 50% throughout. Moreover, the IC50 in [10] stood at 840 µM.

As to `OCC[C@H]1N[C@H](CO)[C@@H](O)[C@@H]1O[C@@H]1O[C@H](CO)[C@@H](O)[C@H](O)[C@@H]1O`, the inhibition (in [7]; in test [8]; in test [4]; with Oryza sativa) was less than 50% in each case. Also, the results for the IC50 (at Beta-mannosidase; in test [10]) were 160 µM and 78 µM, respectively.

As to `C[C@@H]1C[C@@H](O)[C@@H]2[C@H](O)[C@H](O)[C@@H](CO)N21` [HYACINTHACINE B3], the result (in [7]; in the test with Penicillium decumbens; in [11]; in [9]; in test [12]; in test [6]) was inactive. In the test with Oryza sativa, the outcome was inactive. In addition, the values for the IC50 in test [13] and in test [14] were 18 µM and 51 µM, respectively.

For `C[C@@H]1C[C@H](O)[C@@H]2[C@@H](O)[C@H](O)[C@@H](CO)N21` (relative stereo) [HYACINTHACINE B4], the outcome (in [7]; in the test with Penicillium decumbens; in test [11]; in test [9]; in [12]; in test [6]) was inactive. For the same molecule, the outcome in the test with Oryza sativa was inactive. In addition, the IC50 was 23 µM in [10] and 89 µM in test [14].

Broadly, the IC50 is the concentration needed to halve the response being measured. One may read the inhibition as the change of the read-out against control, counted positive when it falls.
